CHO parental Ca: counter-screen: ATP calcium response change in parental CHO cells | parental CHO-K1, ATP-induced calcium, Fluo-8 fluorescence | inhibition, % at 5.6 µM | actives 0.63% (n = 330,000) | AID 463079;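 active = inhibition above that plate's mean sample inhibition plus 3 SD, cut at about 26% in these data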;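 also: 0% = ATP-challenged DMSO wells and 100% = DMSO wells without ATP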
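Assay system: untransfected parental CHO cell line. Also added: ATP agonist challenge. Dosing: one dose, 5.6 µM nominal. Measured by: Fluo-8 fluorescence. Read-out: % inhibition. Benchmarks: ATP wells versus no-ATP DMSO wells. Repeats: no replicates.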
TAAR1 agonist: agonists of human TAAR1; CHO RD-HGA16 TAAR1, Fluo-8 calcium fluorescence; vehicle wells 0%, saturating PEA agonist 100%; activation, % at 3 µM; Q96RJ0; actives 0.99% (n = 360,000);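 active = activation above the mean activation of all test compounds in the run plus 3 SD, cut at about 38% in these data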
Target sequence (Q96RJ0 whole entry, looked up): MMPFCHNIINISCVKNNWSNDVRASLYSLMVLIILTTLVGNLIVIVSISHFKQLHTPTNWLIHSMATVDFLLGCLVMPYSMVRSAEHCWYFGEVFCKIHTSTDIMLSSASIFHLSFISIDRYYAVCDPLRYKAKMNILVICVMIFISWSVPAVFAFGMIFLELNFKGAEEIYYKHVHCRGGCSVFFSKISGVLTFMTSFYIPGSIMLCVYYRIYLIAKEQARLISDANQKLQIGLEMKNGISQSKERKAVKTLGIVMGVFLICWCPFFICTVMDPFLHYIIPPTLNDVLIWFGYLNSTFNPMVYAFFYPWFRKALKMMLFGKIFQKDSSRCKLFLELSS
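Repeats: no replicates (n 1) | Material: CHO-derived RD-HGA16 cells with stable Gα16 and human TAAR1 | Technique: Kinetic Fluo-8 calcium fluorescence | Schedule: 17-24 h seeding, 75 min 37 °C dye, 30 min RT | Evaluation: % activation from peak over basal fluorescence ratio, DMSO-to-PEA scaled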
OX1R antag-1: OX1R (human) antagonism | AID 485270 | O43613 | inhibition, % at 6.6 µM | actives 1.8% (n = 330,000) | OX1R-expressing cells, FRET antagonist read-out; in the data active = inhibition mostly above about 38%, no sharp cut-off; inactive = mostly below about 40%;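 also: 0% = agonist challenge alone and 100% = reference antagonist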
TAAR1 antagonist: antagonists of human TAAR1; CHO RD-HGA16 TAAR1, Fluo-8 calcium fluorescence, antagonist; actives 1.5% (n = 360,000); inhibition, % at 3 µM; AID 624466; Q96RJ0;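 active = inhibition above a per-plate cutoff, the mean inhibition of test compounds on that plate plus 3 SD, cut at about 49% in these data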;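 also: 0% = DMSO plus EC80 beta-PEA response and 100% = DMSO alone without agonist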
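System: RD-HGA16 CHO cells with stable hTAAR1 and Gα16 | Probe or stimulus: EC80 β-phenethylamine stimulus | Dosing: 3 µM, single point | Times: Dye loading 75 min at 37 °C, then 30 min room temperature | Measured by: Fluo-8 calcium-sensitive fluorescence | Read-out basis: % inhibition of agonist calcium response | Replicates: n of 1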
GPR7 antagonist: antagonists of human GPR7 (neuropeptides B/W receptor 1); GPR7-expressing cells, fluorescence antagonist assay; inhibition, % at 4.4 µM; actives 1.1% (n = 290,000); AID 1861; in the data active = inhibition above about 16%, passing the limit was not always enough;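 also: cells stimulated with the agonist NPW; 0% = agonist with vehicle and 100% = vehicle without agonist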
Target sequence (P48145 whole entry, looked up): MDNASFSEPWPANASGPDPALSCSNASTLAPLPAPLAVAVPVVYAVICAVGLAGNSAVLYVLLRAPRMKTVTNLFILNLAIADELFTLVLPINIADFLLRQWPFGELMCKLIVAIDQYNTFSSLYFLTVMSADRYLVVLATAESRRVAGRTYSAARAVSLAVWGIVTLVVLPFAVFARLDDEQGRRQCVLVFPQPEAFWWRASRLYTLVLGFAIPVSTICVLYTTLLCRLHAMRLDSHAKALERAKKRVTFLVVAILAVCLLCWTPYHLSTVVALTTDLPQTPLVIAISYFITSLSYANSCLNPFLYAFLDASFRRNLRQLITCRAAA
OX1R antag-2: antagonists of human orexin 1 receptor | AID 434989 | inhibition, % at 5 µM | O43613 | CHO/OX1R cells, Fluo-8 calcium fluorescence, orexin A | actives 0.43% (n = 330,000);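 active = inhibition above its plate's threshold, mean inhibition of all tested compounds on the plate plus 3 SD, cut at about 37% in these data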;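 also: 0% = orexin A challenge wells and 100% = SB-334867-A antagonist wells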
Active calls of the source: *; nt = no result given. Compounds with a hit are over-represented: about 4.5% of the library has one in this group of screens.

SMILES	CHO parental Ca	TAAR1 agonist	OX1R antag-1	TAAR1 antagonist	GPR7 antagonist	OX1R antag-2
NC(=O)c1ccsc1NC(=O)c1ccc([N+](=O)[O-])o1	-4.5	8.3	33.7*	-3.3	nt	32.1
CC(=O)NNC(=O)c1cc2sccc2s1	6.7	-0.1	9.3	-12.4	-6.2	-10.3
COCc1cc(N2CCN(C(=O)OC(C)(C)C)C[C@H]2C)ccc1Br	nt	-1.5	nt	-11.5	nt	nt
COC(=O)c1ccccc1-c1ccc(/C=N/NC(=O)c2cc3ccccc3o2)o1	-15.2	9.6	36.5	55.4*	0.8	-21.8
COc1cccc(/C=N/NC(=O)CSCC(=O)Nc2ccccc2)c1O	-15.6	7.3	59.0*	-0.4	-8.2	-13.2
O=C(CSc1nnc(-c2c[nH]c3ccccc23)o1)N(Cc1ccccc1)c1ccc(F)cc1	16.9	nt	51.6*	nt	2.3	14.1
O=C(Cn1cc([N+](=O)[O-])nc1[N+](=O)[O-])N1CCN(c2ccccc2)CC1	9.4	1.2	48.5*	11.4	-7.2	-7.0
O=Cc1ccc(OCC(=O)N2CCc3ccccc32)c(Br)c1	nt	0.4	nt	-2.7	nt	nt
Cc1cccc(NC(=O)c2ccc([N+](=O)[O-])o2)c1C	-0.6	0.5	76.1*	-19.5	-4.0	-14.1
Nc1cc2c3ccccc3ccc2c2ccccc12	nt	5.6	nt	13.0	nt	nt
Cc1cccc(C(=O)N(CC(=O)Nc2sc(C)c(C)c2C(N)=O)C2CCCC2)c1	-35.6	15.6	26.9	36.2	-4.2	-29.5
C[C@H]1Oc2ccccc2C(=O)C1C(=O)c1ccccc1 (stereo partly drawn)	-3.5	-0.7	11.5	-8.8	nt	-16.2
CCOc1ccc(CC(=O)Nc2sc(Cc3ccccc3)c(C)c2C(N)=O)cc1OCC	-5.0	-0.4	56.8*	-10.0	-16.8	-4.5
Cc1ccccc1C(=O)N[C@H](C(=O)N1CCC[C@H]1C(=O)NCc1ccccc1)c1ccccc1	nt	1.9	nt	-37.5	nt	nt
Cc1ccc(S(=O)(=O)N2CCC[C@H]2C(=O)Nc2ccccc2C)cc1	-20.3	0.8	47.5*	-13.5	nt	6.9
COc1ccc(-c2cc3ccccc3n2CC(O)CNC(CO)(CO)CO)cc1 (stereo not drawn)	-14.3	3.2	-1.7	-9.6	14.7*	-16.6
CN(C)S(=O)(=O)Oc1ccsc1C(=O)Nc1cccc(Cl)c1Cl	46.0*	1.2	41.7	5.0	-1.4	-25.9
CN(C)S(=O)(=O)c1cccc(COC(=O)c2ccc(Cl)cc2O)c1	48.2*	1.6	33.8	8.3	6.0	32.9
CN(C)S(=O)(=O)c1ccc(Cl)c(NC(=O)COC(=O)/C=C/c2ccc3ccccc3n2)c1	-0.2	-0.3	5.3	8.8	nt	-17.5
O=C(NCc1ccc(F)cc1F)[C@@H]1CCCN1C(=O)[C@@H]1CCCN1C(=O)c1cccs1	nt	-0.3	nt	-3.4	nt	nt
Cc1ccc(CNC(=O)c2ccc(N3CCC4(CC3)CC(c3cccc(Br)c3)=NO4)c([N+](=O)[O-])c2)cc1	0.4	23.2	13.2	-4.6	nt	-14.9
O=C1CC(=O)c2c1cccc2[N+](=O)[O-]	nt	nt	nt	nt	-12.8	nt
OC(c1cc(-c2ccc(Cl)cc2)nc2ccccc12)C1CCCCN1 (stereo not drawn)	16.5	16.6	4.3	25.2	62.9*	6.3
CCOC(=O)N1C2=NC(C(=O)OC)=C(C(=O)OC)[C@@H]3N(Cc4ccccc4)c4ccccc4[C@]23C[C@H]1C(=O)OC	-24.6	nt	8.0	nt	nt	-24.2
CCn1c(=O)n(C)c2c(=O)n(C)c(=O)n(C)c21	nt	0.5	nt	5.6	nt	nt
SMILES	CHO parental Ca	TAAR1 agonist	OX1R antag-1	TAAR1 antagonist	GPR7 antagonist	OX1R antag-2
COc1cc(/C=N/NC(=O)c2ccc(CSc3nc4ccccc4[nH]3)cc2)cc(OC)c1OC	-12.0	14.2	5.8	52.4*	2.5	-17.3
O=c1[nH]c(CSc2nc3ccccc3[nH]2)nc2c1cnn2-c1ccccc1	52.0*	13.4	106.0*	42.1	-5.5	90.4*
O=C(NCc1ccccc1)C(C1CC1)n1c(=O)c(-c2cc3ccccc3[nH]2)nc2ccccc21 (stereo not drawn)	nt	1.3	nt	-1.6	nt	nt
COc1ccc(-c2ccccc2C2Cc3nnccc3CN2)cc1 (stereo not drawn)	nt	4.1	nt	0.4	nt	nt
CCC(NC(=O)c1cc(COc2ccc(C)nc2)on1)c1ccc(C)cc1 (stereo not drawn)	1.0	49.2*	13.7	8.1	13.9	-14.8
Cc1cnc(NC(=O)c2ccc3c(c2)OCCO3)s1	-2.5	8.2	-3.4	-2.8	nt	11.6
O=C1c2ccccc2C(=O)c2c(O)c(O)cc(O)c21	-1.8	-1.9	28.1*	1.2	nt	0.2
CCOC(=O)CCCCCCCCC(=O)Nc1ccc(-n2[nH]c(=O)cc2C)cc1	nt	44.4*	nt	2.1	nt	nt
O=C(Nc1ccccc1F)C1CCCN1S(=O)(=O)c1cccc2nsnc12 (stereo not drawn)	-8.8	0.1	68.2*	-19.3	-13.7	9.0
COc1cc(NC(=O)c2ccco2)c(C(=O)OCC(=O)c2c[nH]c3ccccc23)cc1OC	4.8	16.8	40.7	62.5*	0.3	-0.2
CCN(CC)C(=O)[C@H]1CC(CC(=O)NCCN2CCOCC2)C(=O)N2CCc3c([nH]c4ccccc34)[C@]12C (stereo partly drawn)	-3.8	0.8	1.9	6.7	nt	3.5
COC(=O)c1cc(C(=O)Nc2ccc(C)cn2)cc([N+](=O)[O-])c1	-23.5	3.6	50.5*	5.8	5.6	-25.8
COc1cccc(COc2cc3ccccc3nc2C)c1	14.8	10.6	33.0	21.4	18.0	5.0
O=C(Nc1cccnc1)c1cccc(S(=O)(=O)N2CCc3ccccc32)c1	-16.4	9.9	12.8	11.9	-2.4	-29.4
COc1ccccc1-c1cccc(-c2nc(C(=O)Nc3nccs3)cc3c2[C@@H](CCO)N(C(=O)CC2CC2)C3)c1	nt	11.1	nt	50.9*	nt	nt
COC(=O)C1=C(C)N(Cc2ccccc2C(F)(F)F)C(=NCc2cccc(C(F)(F)F)c2)NC1c1ccc(F)cc1 (stereo not drawn)	nt	0.0	nt	-15.3	nt	nt
CCCNC(=O)c1ccc(N2CCC3(CC2)CC(c2cccc(Br)c2)=NO3)c([N+](=O)[O-])c1	15.8	5.1	40.3	50.7*	27.1	7.4
CC1OC(C(C)(C)C)Cc2[nH][nH]c(=O)c21 (stereo not drawn)	nt	-0.1	nt	12.0	nt	nt
COc1cc(/C=C2\SC(=Nc3ccccc3)NC2=O)cc(Cl)c1O	39.0*	74.8*	48.8*	61.7*	17.6	60.6*
CCCC(=O)OC[C@H]1CN([C@H](C)c2ccccc2)S(=O)(=O)c2c(F)cccc2O1	nt	-1.2	nt	9.2	nt	nt

High-throughput results as filed in PubChem BioAssay.
